# Measured values reported in ChEMBL document CHEMBL1687827, “Profiling the Aspergillus fumigatus proteome in response to caspofungin” (2011).
# Calls of active or inactive are those of the source. The rule behind the calls is not given here.
# Experiments:
# [1] = system: Aspergillus fumigatus; assay: Induction of change in NAP family protein level in iTRAQ-118 labelled cell wall fraction of drug-susceptible Aspergillus fumigatus KU80 delta-akuB at 0.12 ug/ml after 24 hrs in YPD medium by MS (MS/MS) analysis relative to control; type: functional
# Outline: (§1)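 Conidia at 1 × 10⁵/ml grown shaking at 37°C in YPD with or without 0.12 μg/ml caspofungin; mycelia filtered at 24 or 48 h. Secreted fraction taken from the filtrate; cell wall/plasma membrane pellet recovered after French-press lysis and a 5,000 × g spin. Proteins trypsin-digested and iTRAQ-labelled, drug vs no-drug channels at each time, then 2D LC-MS/MS. Protein ratio is the median of ratios from uniquely assigned peptides after median normalization.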
# [2] = system: Aspergillus fumigatus; assay: Induction of change in 4-hydroxyphenylpyruvate dioxygenase, putative protein level in iTRAQ-116 labelled secreted fraction of drug-susceptible Aspergillus fumigatus KU80 delta-akuB at 0.12 ug/ml after 48 hrs in YPD medium by MS (MS/MS) analysis relative to control; type: functional; outline: as §1
# [3] = system: Aspergillus fumigatus; assay: Induction of change in hypothetical protein locus AFUA_5G14680 level in iTRAQ-116 labelled secreted fraction of drug-susceptible Aspergillus fumigatus KU80 delta-akuB at 0.12 ug/ml after 48 hrs in YPD medium by MS (MS/MS) analysis relative to control; type: functional
# Outline: (§2)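 Conidia (1 × 10⁵/ml) grown in YPD, 37°C, 225 rpm, ± 0.12 μg/ml caspofungin; filtrate taken as secreted fraction, French-press lysate 5,000 × g pellet as cell wall/plasma membrane. Trypsin digests 8-plex iTRAQ-labelled (drug-free channels as references), pooled, 2D-chromatography, MS/MS. Median-normalized; protein ratio = median of unique-peptide ratios, log2 normalized.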
# [4] = system: Aspergillus fumigatus; assay: Induction of change in IgE-binding gene expression in drug-susceptible Aspergillus fumigatus KU80 delta-akuB at 0.12 ug/ml after 48 hrs in YPD medium by microarray analysis relative to control; type: functional
# Outline: (§3)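 Mycelia grown in YPD ± 0.12 μg/ml caspofungin (1 × 10⁵ conidia/ml, 37°C, shaking) and harvested at 24 or 48 h. Total RNA extracted, DNase-treated and quality-checked; 2 μg labelled per TIGR SOP M007 and hybridized to whole-genome arrays. Three independent experiments with dye flip (6 replicates); drug vs untreated fold change.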
# [5] = system: Aspergillus fumigatus; assay: Induction of change in 60s ribosomal protein yl6 protein level in iTRAQ114 labelled secreted fraction of drug-susceptible Aspergillus fumigatus KU80 delta-akuB at 0.12 ug/ml after 24 hrs in YPD medium by MS (MS/MS) analysis relative to control; type: functional; outline: as §1
# [6] = system: Aspergillus fumigatus; assay: Induction of change in choline oxidase (CodA), putative protein level in iTRAQ-116 labelled secreted fraction of drug-susceptible Aspergillus fumigatus KU80 delta-akuB at 0.12 ug/ml after 48 hrs in YPD medium by MS (MS/MS) analysis relative to control; type: functional; outline: as §1
# [7] = system: Aspergillus fumigatus; assay: Induction of change in 60S ribosomal protein L12, putative gene expression in drug-susceptible Aspergillus fumigatus KU80 delta-akuB at 0.12 ug/ml after 24 hrs in YPD medium by microarray analysis relative to control; type: functional; outline: as §3
# [8] = system: Aspergillus fumigatus; assay: Induction of change in ribosomal protein L27a protein level in iTRAQ114 labelled cell wall fraction of drug-susceptible Aspergillus fumigatus KU80 delta-akuB at 0.12 ug/ml after 24 hrs in YPD medium by MS (MS/MS) analysis relative to control; type: functional
# [9] = system: Aspergillus fumigatus; assay: Induction of change in 60s ribosomal protein yl6 protein level in iTRAQ114 labelled cell wall fraction of drug-susceptible Aspergillus fumigatus KU80 delta-akuB at 0.12 ug/ml after 24 hrs in YPD medium by MS (MS/MS) analysis relative to control; type: functional; outline: as §1
# [10] = system: Aspergillus fumigatus; assay: Induction of change in cytosolic small ribosomal subunit S15, putative protein level in iTRAQ114 labelled cell wall fraction of drug-susceptible Aspergillus fumigatus KU80 delta-akuB at 0.12 ug/ml after 24 hrs in YPD medium by MS (MS/MS) analysis relative to control; type: functional; outline: as §1
# [11] = system: Aspergillus fumigatus; assay: Induction of change in extracellular thaumatin domain protein, putative gene expression in drug-susceptible Aspergillus fumigatus KU80 delta-akuB at 0.12 ug/ml after 48 hrs in YPD medium by microarray analysis relative to control; type: functional; outline: as §3
# [12] = system: Aspergillus fumigatus; assay: Induction of change in hypothetical gene locus AFUA_4G11270 expression in drug-susceptible Aspergillus fumigatus KU80 delta-akuB at 0.12 ug/ml after 48 hrs in YPD medium by microarray analysis relative to control; type: functional; outline: as §3
# [13] = system: Aspergillus fumigatus; assay: Induction of change in ThiJ/PfpI family protein level in iTRAQ-118 labelled cell wall fraction of drug-resistant Aspergillus fumigatus EMFR-S678P at 0.12 ug/ml after 24 hrs in YPD medium by MS (MS/MS) analysis relative to control; type: functional
# Outline: (§4)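 Conidia at 1 × 10⁵/ml were grown at 37°C, shaking at 225 rpm, in YPD with or without 0.12 μg/ml caspofungin for 24 or 48 h. The culture filtrate was kept as the secreted fraction. Mycelia were lysed by French press in HEPES/glycerol/EDTA/PMSF/DTT buffer, and the 5,000 × g pellet was washed to give CW/PM. Proteins were reduced, alkylated and trypsin-digested at 37°C overnight, then iTRAQ-labelled and run by 2D LC-MS/MS. Ratios are the median of unique-peptide ratios, median-normalized, versus the no-drug control.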
# [14] = system: Aspergillus fumigatus; assay: Induction of change in thioredoxin TrxA protein level in iTRAQ-118 labelled cell wall fraction of drug-resistant Aspergillus fumigatus EMFR-S678P at 0.12 ug/ml after 24 hrs in YPD medium by MS (MS/MS) analysis relative to control; type: functional, organism-based; outline: as §4
# [15] = system: Aspergillus fumigatus; assay: Induction of change in 37S ribosomal protein S24 protein level in iTRAQ-118 labelled cell wall fraction of drug-resistant Aspergillus fumigatus EMFR-S678P at 0.12 ug/ml after 24 hrs in YPD medium by MS (MS/MS) analysis relative to control; type: functional, organism-based; outline: as §4
# [16] = system: Aspergillus fumigatus; assay: Induction of change in 60S ribosomal protein L10 protein level in iTRAQ-118 labelled cell wall fraction of drug-resistant Aspergillus fumigatus EMFR-S678P at 0.12 ug/ml after 24 hrs in YPD medium by MS (MS/MS) analysis relative to control; type: functional, organism-based; outline: as §4
# [17] = system: Aspergillus fumigatus; assay: Induction of change in 60S ribosomal protein L27e protein level in iTRAQ-118 labelled cell wall fraction of drug-resistant Aspergillus fumigatus EMFR-S678P at 0.12 ug/ml after 24 hrs in YPD medium by MS (MS/MS) analysis relative to control; type: functional; outline: as §4
# [18] = system: Aspergillus fumigatus; assay: Induction of change in cytochrome c protein level in iTRAQ114 labelled secreted fraction of drug-susceptible Aspergillus fumigatus KU80 delta-akuB at 0.12 ug/ml after 24 hrs in YPD medium by MS (MS/MS) analysis relative to control; type: functional; outline: as §1
# [19] = system: Aspergillus fumigatus; assay: Induction of change in thioredoxin TrxA protein level in iTRAQ-118 labelled cell wall fraction of drug-susceptible Aspergillus fumigatus KU80 delta-akuB at 0.12 ug/ml after 24 hrs in YPD medium by MS (MS/MS) analysis relative to control; type: functional; outline: as §2
compound,measurement,setting,value
CC[C@H](C)C[C@H](C)CCCCCCCCC(=O)N[C@H]1C[C@@H](O)[C@@H](NCCN)NC(=O)[C@@H]2[C@@H](O)CCN2C(=O)[C@H]([C@H](O)CCN)NC(=O)[C@H]([C@H](O)[C@@H](O)c2ccc(O)cc2)NC(=O)[C@@H]2C[C@@H](O)CN2C(=O)[C@H]([C@@H](C)O)NC1=O [CASPOFUNGIN],fold change (FC),[1],2.8
same,fold change (FC),[2],>-16
same,fold change (FC),[3],-2.5
same,fold change (FC),[4],7.6
same,fold change (FC),[5],1.1
same,fold change (FC),[6],-2
same,fold change (FC),[7],7.2
same,fold change (FC),[8],1.9
same,fold change (FC),[9],1.6
same,fold change (FC),[10],1.9
same,fold change (FC),[11],-11.2
same,fold change (FC),[12],3.7
same,fold change (FC),[13],1.23
same,Activity,[14],inactive
same,Activity,[15],inactive
same,Activity,[16],inactive
same,fold change (FC),[17],-1.15
same,fold change (FC),[18],-2.6
same,fold change (FC),[19],-3.2
